Assay results published in ChEMBL document CHEMBL2401700, “Discovery of TD-8954, a clinical stage 5-HT(4) receptor agonist with gastrointestinal prokinetic properties” (Bioorg Med Chem Lett, 2013).

What was measured:
[1] = Half life in rat liver micrososmes; type: ADME, Microsome; conditions: liver microsomes
[2] = molecular target: T1, 5-hydroxytryptamine receptor 3A (Homo sapiens, UniProt P46098); assay: Binding affinity to human recombinant 5HT3 receptor
T1 sequence (P46098 whole entry): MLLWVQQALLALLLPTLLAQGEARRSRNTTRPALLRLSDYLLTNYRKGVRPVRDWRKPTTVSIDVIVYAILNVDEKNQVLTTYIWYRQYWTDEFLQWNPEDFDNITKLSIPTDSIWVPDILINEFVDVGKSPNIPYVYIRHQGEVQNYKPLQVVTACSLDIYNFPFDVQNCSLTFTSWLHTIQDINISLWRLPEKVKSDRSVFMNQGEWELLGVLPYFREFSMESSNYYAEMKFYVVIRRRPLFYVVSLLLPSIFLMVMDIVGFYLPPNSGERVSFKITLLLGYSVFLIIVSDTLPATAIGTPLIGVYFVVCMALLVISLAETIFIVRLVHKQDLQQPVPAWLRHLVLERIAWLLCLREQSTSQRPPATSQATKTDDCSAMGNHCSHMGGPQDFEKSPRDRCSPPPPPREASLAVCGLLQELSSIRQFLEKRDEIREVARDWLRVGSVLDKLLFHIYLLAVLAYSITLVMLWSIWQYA

[3] = Permeability across human Caco2 cells; type: ADME, cell-based; conditions: Caco-2, read-out: Kp
[4] = molecular target: T2, 5-hydroxytryptamine receptor 4 (Homo sapiens, UniProt Q13639); assay: Agonist activity at human recombinant 5HT4 receptor assessed as cAMP accumulation; type: functional
Procedure, shortened: (§1)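 cAMP accumulation in cells expressing human recombinant 5-HT4 receptor, reported as pEC50 with intrinsic activity as % of the maximum response achieved by 5-HT.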

[5] = molecular target: T2, 5-hydroxytryptamine receptor 4; assay: Binding affinity to human recombinant 5HT4 receptor
[6] = molecular target: T2, 5-hydroxytryptamine receptor 4; assay: Agonist activity at human recombinant 5HT4 receptor assessed as cAMP accumulation relative to 5-HT; type: functional; procedure, shortened: as §1
Rattus norvegicus = assay: Agonist activity at 5HT4 receptor in ID dosed rat assessed as dose required to cause esophageal relaxation of 0.1 mm; type: functional
Procedure, shortened: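 Anesthetized rats dosed intraduodenally over about 0.01–10 mg/kg. Esophageal relaxation was tracked by digital sonomicrometry as the change in inter-crystal distance (mm), n = 4–6. An ED50 was derived from the dose–response, and the dose giving a 0.1 mm relaxation response was calculated.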

[7] = Cardiotoxicity in dog coronary artery assessed as coronary artery constriction; type: toxicity, tissue-based, Canis lupus familiaris
[8] = molecular target: T3, 5-hydroxytryptamine receptor 7 (Homo sapiens, UniProt P34969); assay: Binding affinity to serotonin 5-HT7 receptor (unknown origin)
[9] = molecular target: 5-hydroxytryptamine receptor 2B (Homo sapiens, UniProt P41595); assay: Binding affinity to serotonin 5-HT2B receptor (unknown origin)
[10] = molecular target: 5-hydroxytryptamine receptor 2A (Homo sapiens, UniProt P28223); assay: Binding affinity to serotonin 5-HT2A receptor (unknown origin)
[11] = molecular target: T4, 5-hydroxytryptamine receptor 2C (Homo sapiens, UniProt P28335); assay: Binding affinity to serotonin 5-HT2C receptor (unknown origin)
T4 sequence (P28335 whole entry): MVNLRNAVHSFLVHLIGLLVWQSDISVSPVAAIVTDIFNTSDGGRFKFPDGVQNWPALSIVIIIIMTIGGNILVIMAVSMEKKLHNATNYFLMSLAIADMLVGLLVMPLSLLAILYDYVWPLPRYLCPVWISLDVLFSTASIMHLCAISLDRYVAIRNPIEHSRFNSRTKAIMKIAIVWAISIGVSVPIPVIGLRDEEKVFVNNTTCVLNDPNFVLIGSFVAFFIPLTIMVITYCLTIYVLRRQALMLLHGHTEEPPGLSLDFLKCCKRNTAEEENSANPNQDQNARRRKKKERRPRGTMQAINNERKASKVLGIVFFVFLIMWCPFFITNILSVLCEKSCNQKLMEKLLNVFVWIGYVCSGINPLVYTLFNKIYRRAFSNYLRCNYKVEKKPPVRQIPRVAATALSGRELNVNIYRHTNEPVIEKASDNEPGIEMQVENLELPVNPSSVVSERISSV

[12] = molecular target: 5-hydroxytryptamine receptor 1D (Homo sapiens, UniProt P28221); assay: Binding affinity to serotonin 5-HT1D receptor (unknown origin)
[13] = molecular target: T3, 5-hydroxytryptamine receptor 7; assay: Binding affinity to human serotonin 5-HT7 receptor
[14] = molecular target: T5, 5-hydroxytryptamine receptor 1A (Homo sapiens, UniProt P08908); assay: Binding affinity to human serotonin 5-HT1A receptor
T5 sequence (P08908 whole entry): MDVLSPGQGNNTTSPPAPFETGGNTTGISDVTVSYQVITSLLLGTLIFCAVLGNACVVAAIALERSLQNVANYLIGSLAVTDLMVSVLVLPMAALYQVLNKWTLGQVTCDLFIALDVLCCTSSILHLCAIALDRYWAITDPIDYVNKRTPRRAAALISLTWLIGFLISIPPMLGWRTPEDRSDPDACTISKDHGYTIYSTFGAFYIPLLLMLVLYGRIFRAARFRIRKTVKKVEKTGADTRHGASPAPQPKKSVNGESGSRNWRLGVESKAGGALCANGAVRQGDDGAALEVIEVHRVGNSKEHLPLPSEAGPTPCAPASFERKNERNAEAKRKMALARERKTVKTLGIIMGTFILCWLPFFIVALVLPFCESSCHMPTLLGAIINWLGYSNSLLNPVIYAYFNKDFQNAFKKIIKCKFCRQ

[15] = molecular target: T1, 5-hydroxytryptamine receptor 3A; assay: Binding affinity to serotonin 5-HT3 receptor (unknown origin)
hERG (KCNH2) = hERG (KCNH2) (Homo sapiens, UniProt Q12809); assay: Inhibition of human ERG channel at 3 uM
hERG (KCNH2), sequence (Q12809 whole entry): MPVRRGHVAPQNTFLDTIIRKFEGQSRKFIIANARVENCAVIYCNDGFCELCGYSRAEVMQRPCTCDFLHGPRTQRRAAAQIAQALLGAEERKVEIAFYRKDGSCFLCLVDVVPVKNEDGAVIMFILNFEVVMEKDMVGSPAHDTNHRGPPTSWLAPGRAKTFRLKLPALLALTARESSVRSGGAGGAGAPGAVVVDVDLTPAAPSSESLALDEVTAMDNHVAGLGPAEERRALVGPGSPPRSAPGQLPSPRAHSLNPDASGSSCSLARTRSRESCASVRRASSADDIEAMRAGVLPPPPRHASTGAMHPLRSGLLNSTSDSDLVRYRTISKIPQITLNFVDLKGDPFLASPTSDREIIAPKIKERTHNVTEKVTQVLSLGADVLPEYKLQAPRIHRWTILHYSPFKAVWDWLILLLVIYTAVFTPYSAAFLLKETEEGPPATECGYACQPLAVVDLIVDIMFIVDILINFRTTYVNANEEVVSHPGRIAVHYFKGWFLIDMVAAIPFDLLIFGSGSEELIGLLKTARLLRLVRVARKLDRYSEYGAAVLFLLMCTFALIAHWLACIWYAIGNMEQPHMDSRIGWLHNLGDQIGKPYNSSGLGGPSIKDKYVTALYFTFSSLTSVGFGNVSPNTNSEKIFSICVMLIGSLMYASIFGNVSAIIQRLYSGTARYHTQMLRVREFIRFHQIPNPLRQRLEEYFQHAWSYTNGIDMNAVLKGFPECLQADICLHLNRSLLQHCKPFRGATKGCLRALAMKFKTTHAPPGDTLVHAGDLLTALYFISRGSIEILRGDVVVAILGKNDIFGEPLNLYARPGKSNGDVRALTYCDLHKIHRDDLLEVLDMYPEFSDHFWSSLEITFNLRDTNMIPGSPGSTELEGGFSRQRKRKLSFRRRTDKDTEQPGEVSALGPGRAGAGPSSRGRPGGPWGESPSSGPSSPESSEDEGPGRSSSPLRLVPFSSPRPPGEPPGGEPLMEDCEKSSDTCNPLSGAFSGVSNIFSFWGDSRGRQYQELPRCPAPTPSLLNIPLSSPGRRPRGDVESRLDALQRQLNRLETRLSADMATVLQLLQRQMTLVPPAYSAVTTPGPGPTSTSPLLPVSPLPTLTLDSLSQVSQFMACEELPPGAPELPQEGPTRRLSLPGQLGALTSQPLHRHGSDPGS

T2 sequence (Q13639 whole entry): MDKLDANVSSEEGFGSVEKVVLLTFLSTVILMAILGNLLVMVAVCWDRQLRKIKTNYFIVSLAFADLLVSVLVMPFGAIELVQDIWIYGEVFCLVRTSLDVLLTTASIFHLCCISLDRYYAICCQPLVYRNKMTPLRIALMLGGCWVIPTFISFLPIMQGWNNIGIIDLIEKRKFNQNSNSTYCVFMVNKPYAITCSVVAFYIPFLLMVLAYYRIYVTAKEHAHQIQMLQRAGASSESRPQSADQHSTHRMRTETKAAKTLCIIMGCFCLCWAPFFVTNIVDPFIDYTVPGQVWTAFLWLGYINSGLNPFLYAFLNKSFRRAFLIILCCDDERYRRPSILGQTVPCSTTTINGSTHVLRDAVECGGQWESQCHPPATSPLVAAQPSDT
T3 sequence (P34969 whole entry): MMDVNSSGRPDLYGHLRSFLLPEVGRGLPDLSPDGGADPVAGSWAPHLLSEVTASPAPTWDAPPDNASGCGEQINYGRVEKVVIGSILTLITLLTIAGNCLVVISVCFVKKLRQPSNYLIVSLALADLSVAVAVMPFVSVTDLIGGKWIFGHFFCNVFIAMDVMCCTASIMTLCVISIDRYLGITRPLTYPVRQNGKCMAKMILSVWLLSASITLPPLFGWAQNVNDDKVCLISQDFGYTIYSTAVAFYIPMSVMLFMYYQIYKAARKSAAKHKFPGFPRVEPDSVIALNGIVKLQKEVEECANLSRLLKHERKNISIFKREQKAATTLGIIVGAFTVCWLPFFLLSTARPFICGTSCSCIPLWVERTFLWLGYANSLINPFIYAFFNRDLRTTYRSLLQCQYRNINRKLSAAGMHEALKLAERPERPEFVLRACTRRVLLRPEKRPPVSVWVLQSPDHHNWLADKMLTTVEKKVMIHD
5-hydroxytryptamine receptor 1D, sequence (P28221 whole entry): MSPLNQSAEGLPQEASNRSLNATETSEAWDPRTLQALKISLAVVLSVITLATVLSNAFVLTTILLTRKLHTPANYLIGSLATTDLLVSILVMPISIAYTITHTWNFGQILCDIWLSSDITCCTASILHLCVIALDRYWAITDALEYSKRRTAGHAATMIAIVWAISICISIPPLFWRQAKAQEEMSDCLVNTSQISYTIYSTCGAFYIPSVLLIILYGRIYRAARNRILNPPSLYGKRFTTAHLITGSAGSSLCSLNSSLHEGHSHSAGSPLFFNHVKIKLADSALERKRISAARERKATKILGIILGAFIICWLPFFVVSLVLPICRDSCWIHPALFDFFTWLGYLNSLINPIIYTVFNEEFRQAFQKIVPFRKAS
5-hydroxytryptamine receptor 2A, sequence (P28223 whole entry): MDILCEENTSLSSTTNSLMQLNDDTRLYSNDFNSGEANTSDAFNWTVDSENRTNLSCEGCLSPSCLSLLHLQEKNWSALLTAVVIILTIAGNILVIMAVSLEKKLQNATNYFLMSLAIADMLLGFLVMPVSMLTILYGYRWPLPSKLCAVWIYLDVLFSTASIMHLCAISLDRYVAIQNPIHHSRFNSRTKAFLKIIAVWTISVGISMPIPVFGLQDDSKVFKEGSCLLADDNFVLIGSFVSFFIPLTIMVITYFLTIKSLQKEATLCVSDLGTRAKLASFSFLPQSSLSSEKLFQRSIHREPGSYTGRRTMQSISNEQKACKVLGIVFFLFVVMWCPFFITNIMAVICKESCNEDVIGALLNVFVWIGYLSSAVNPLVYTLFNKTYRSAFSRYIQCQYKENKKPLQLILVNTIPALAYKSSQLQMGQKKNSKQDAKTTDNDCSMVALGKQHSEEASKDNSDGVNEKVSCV
5-hydroxytryptamine receptor 2B, sequence (P41595 whole entry): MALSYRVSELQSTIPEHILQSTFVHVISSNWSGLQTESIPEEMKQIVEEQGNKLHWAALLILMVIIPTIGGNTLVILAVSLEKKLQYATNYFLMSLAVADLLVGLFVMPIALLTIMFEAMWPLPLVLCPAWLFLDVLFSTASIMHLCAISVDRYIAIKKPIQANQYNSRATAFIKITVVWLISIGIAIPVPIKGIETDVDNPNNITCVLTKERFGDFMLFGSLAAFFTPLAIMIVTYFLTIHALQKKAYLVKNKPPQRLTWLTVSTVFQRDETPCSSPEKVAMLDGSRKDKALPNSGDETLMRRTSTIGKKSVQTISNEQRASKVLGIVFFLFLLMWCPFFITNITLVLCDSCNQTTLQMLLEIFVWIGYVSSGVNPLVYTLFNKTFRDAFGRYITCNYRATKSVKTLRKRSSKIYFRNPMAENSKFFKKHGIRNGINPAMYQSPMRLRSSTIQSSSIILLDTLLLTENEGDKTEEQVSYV

Row | Structure (SMILES) | half-life [1] | Ki [2] | Papp [3] | EC50 [4] | Ki [5] | Intrinsic activity [6] | further results
1 | CC(C)(C)c1nc2cccc(C(=O)NCC3CCN(CC(O)CN4CCN(S(C)(=O)=O)CC4)CC3)c2[nH]1 (stereo not given) | > 1.5 h | 39.8 µM | 0.5 ×10⁻⁶ cm/s | 0.00316 µM | 0.0126 µM |  | 
2 | CS(=O)(=O)N1CCN(CC(O)CN2CCC(NC(=O)c3cccc4[nH]cnc34)CC2)CC1 (stereo not given) |  | 63.1 µM |  | 0.631 µM | 0.251 µM | 7% | 
3 | CS(=O)(=O)N1CCN(CC(O)CN2[C@@H]3CC[C@H]2C[C@@H](NC(=O)c2cccc4[nH]cnc24)C3)CC1 (stereo not given in full) |  |  |  |  |  | 54% | 
4 | CS(=O)(=O)N1CCN(CC(O)CN2CCC(CNC(=O)c3cccc4[nH]c(C5CC5)nc34)CC2)CC1 (stereo not given) | > 1.5 h | 50.1 µM | 2.1 ×10⁻⁶ cm/s | 0.000631 µM | 0.000501 µM | 64% | 
5 | COC(=O)N(C)CC(O)CN1CCC(CNC(=O)c2cccc3nc(C(C)C)[nH]c23)CC1 (stereo not given) | 1.32 h | 50.1 µM | 2 ×10⁻⁶ cm/s | 0.002 µM | 0.00398 µM |  | 
6 | CCCCCNC(=N)N/N=C/c1c[nH]c2ccc(OC)cc12 [TEGASEROD] | > 1.5 h | 2.51 µM |  |  |  |  | Activity (Rattus norvegicus): 2.43 mg/kg; Activity [7]: Toxic; Ki [8]: < 0.1 µM; Ki [9]: < 0.002 µM; Ki [10]: < 0.1 µM; Ki [11]: < 0.1 µM; Ki [12]: < 0.1 µM
7 | CC(=O)N1CCN(CCN2CCC(CNC(=O)c3cccc4nc(C(C)C)[nH]c34)CC2)CC1 | > 1.5 h | 39.8 µM |  | 0.00316 µM | 0.00501 µM |  | 
8 | CC(=O)N(C)CC(O)CN1CCC(CNC(=O)c2cccc3[nH]c(C(C)C)nc23)CC1 (stereo not given) |  |  |  |  |  | 64% | 
9 | CC(C)(C)c1nc2c(C(=O)NCC3CCN(CC(O)CN4CCN(S(C)(=O)=O)CC4)CC3)cccc2[nH]1 (stereo not given) |  |  |  |  |  | 94% | 
10 | CC(=O)N(C)CC(O)CN1CCC(CNC(=O)c2cccc3nc(C(C)C)[nH]c23)CC1 (stereo not given) | > 1.5 h | 63.1 µM |  | 0.00158 µM | 0.00398 µM |  | 
11 | CC(C)c1nc2cccc(C(=O)NCC3CCN(CC(O)CN(C)S(C)(=O)=O)CC3)c2[nH]1 (stereo not given) | > 1.5 h | 79.4 µM | 1 ×10⁻⁶ cm/s | 0.000398 µM | 0.00126 µM |  | 
12 | COc1cc(N)c(Cl)cc1C(=O)NC1CCN(CCCOc2ccc(F)cc2)CC1OC (racemic) [CISAPRIDE] | 0.783 h | 2 µM |  |  |  | 71% | Activity (Rattus norvegicus): 2.66 mg/kg; Ki [13]: 1 µM; Ki [14]: 0.794 µM; Ki [15]: 2 µM
13 | CC(C)c1nc2c(C(=O)NCC3CCN(CCN4CCN(S(C)(=O)=O)CC4)CC3)cccc2[nH]1 | > 1.5 h | 100 µM | 4 ×10⁻⁶ cm/s | 0.000794 µM | 0.000794 µM | 64% | 
14 | CC(F)(F)c1nc2c(C(=O)NCC3CCN(CC(O)CN4CCN(S(C)(=O)=O)CC4)CC3)cccc2[nH]1 (stereo not given) |  |  |  |  |  | 59% | 
15 | CC(=O)N1CCN(CCN2CCC(CNC(=O)c3cccc4[nH]c(C(C)C)nc34)CC2)CC1 |  |  |  |  |  | 76% | 
16 | CCc1nc2c(C(=O)NCC3CCN(CC(O)CN4CCN(S(C)(=O)=O)CC4)CC3)cccc2[nH]1 (stereo not given) |  | 79.4 µM |  | 0.001 µM | 0.000501 µM | 22% | 
17 | CS(=O)(=O)N1CCN(CC(O)CN2CCC(CNC(=O)c3cccc4[nH]cnc34)CC2)CC1 (stereo not given) |  |  |  |  |  | 6% | 
18 | CC(F)(F)c1nc2cccc(C(=O)NCC3CCN(CC(O)CN4CCN(S(C)(=O)=O)CC4)CC3)c2[nH]1 (stereo not given) |  | 7.94 µM |  | 0.000794 µM | 0.002 µM |  | 
19 | CC(C)c1nc2c(C(=O)NCC3CCN(CC(O)CN(C)S(C)(=O)=O)CC3)cccc2[nH]1 (stereo not given) |  |  |  |  |  | 83% | 
20 | CC(C)c1nc2c(C(=O)NCC3CCN(CC(O)CN4CCN(S(C)(=O)=O)CC4)CC3)cc(Cl)cc2[nH]1 (stereo not given) |  | 1.26 µM |  |  | 0.000316 µM | 0% | 
21 | CC(=O)N1CCC(CN2CCC(CNC(=O)c3cccc4[nH]c(C(C)C)nc34)CC2)CC1 | > 1.5 h | 100 µM | 6 ×10⁻⁶ cm/s | 0.00158 µM | 0.001 µM | 87% | inhibition at 3 µM (hERG (KCNH2)): 22%
22 | CC(C)c1nc2c(C(=O)NCC3CCN(CC4CCN(S(C)(=O)=O)CC4)CC3)cccc2[nH]1 | 1.47 h | 100 µM | 5 ×10⁻⁶ cm/s | 0.001 µM | 0.000501 µM | 63% | inhibition at 3 µM (hERG (KCNH2)): 8%
23 | COC(=O)N(C)CC(O)CN1CCC(CNC(=O)c2cccc3[nH]c(C(C)C)nc23)CC1 (stereo not given) |  |  |  |  |  | 64% | 
24 | CS(=O)(=O)N1CCN(CC(O)CN2[C@@H]3CC[C@H]2C[C@@H](NC(=O)c2cccc4nc[nH]c24)C3)CC1 (stereo not given in full) |  | 20 µM |  | 0.251 µM | 0.316 µM |  | 
25 | COC(=O)N1CCN(CCN2CCC(CNC(=O)c3cccc4[nH]c(C(C)C)nc34)CC2)CC1 | > 1.5 h | 79.4 µM | 9 ×10⁻⁶ cm/s | 0.00158 µM | 0.00158 µM | 72% | 
26 | CS(=O)(=O)N1CCN(CC(O)CN2CCC(CNC(=O)c3cccc4[nH]c(-c5ccccc5)nc34)CC2)CC1 (stereo not given) |  | 15.8 µM |  | 0.00158 µM | 0.00126 µM | 41% | 
27 | CS(=O)(=O)N1CCN(CC(O)CN2CCC(CNC(=O)c3cccc4nc[nH]c34)CC2)CC1 (stereo not given) |  | 50.1 µM |  | 0.01 µM | 0.00631 µM |  | 
28 | CC(C)c1nc2c(C(=O)NCC3CCN(CC(O)CN4CCN(S(C)(=O)=O)CC4)CC3)cccc2[nH]1 (stereo not given) | > 1.5 h | 79.4 µM | 0.2 ×10⁻⁶ cm/s | 0.000631 µM | 0.000501 µM | 61% | inhibition at 3 µM (hERG (KCNH2)): 5%
